The values that follow come from ChEMBL document CHEMBL3232705, “Discovery of isoquinolinone indole acetic acids as antagonists of chemoattractant receptor homologous molecule expressed on Th2 cells (CRTH2) for the treatment of allergic inflammatory diseases” (J Med Chem, 2014).

SMILES strings stand for the structures. Calls of active or inactive are those of the source. No cut-off for these calls is given here.

One series has as its system Rattus norvegicus. Kind of series: Oral bioavailability. Particulars: in vivo.
For series [1], the target named is T1, Prostaglandin D2 receptor 2 (Homo sapiens, UniProt Q9Y5Y4).
T1 sequence (Q9Y5Y4 whole entry): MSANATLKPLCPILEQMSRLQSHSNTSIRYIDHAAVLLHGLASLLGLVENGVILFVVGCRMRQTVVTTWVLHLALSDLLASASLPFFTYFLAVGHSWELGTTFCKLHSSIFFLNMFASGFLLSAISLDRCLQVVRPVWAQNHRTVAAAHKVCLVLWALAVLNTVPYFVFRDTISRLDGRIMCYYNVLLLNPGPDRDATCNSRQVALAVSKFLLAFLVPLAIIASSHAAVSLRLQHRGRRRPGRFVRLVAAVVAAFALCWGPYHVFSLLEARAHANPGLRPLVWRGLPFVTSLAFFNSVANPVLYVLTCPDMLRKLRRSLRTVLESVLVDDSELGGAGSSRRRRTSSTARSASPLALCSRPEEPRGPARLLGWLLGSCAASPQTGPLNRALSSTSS
Description: Antagonist activity at human recombinant CRTh2 expressed in CHO-K1 cells by cAMP TR FRET assay. In kind it is functional, cell-based.

For a further series, the system named is Cavia porcellus. Description: Antiallergic activity in ovalbumin-induced allergic lung inflammation Hartley guinea pig model assessed as total cellularity in bronchoalveolar lavage fluid at 20 mg/kg, po administered 1 hr before and 6 hrs after ovalbumin challenge measured after 24 hrs. The format is functional, organism-based. More on the design: dose 20 mg/kg. The method in brief: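 Female Hartley guinea pigs (375–425 g) sensitized ip on days 1 and 5 with 100 μg OVA plus 100 mg aluminum hydroxide in PBS, then challenged on day 15 with aerosolized 0.01% OVA for 60 min. Dosed orally 1 h before and 6 h after challenge; vehicle was Tween 80 in cherry syrup. On day 16, lungs lavaged with 2 × 10 mL PBS. Total cells counted by hemocytometer; differentials from stained cytospins. Unpaired t test.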

The next series relates to Mus musculus. Description: Antiallergic activity in house dust mite-induced allergic airway disease BALB/c mouse model assessed as reduction in lymphocyte level in bronchoalveolar lavage fluid at 40 mg/kg, po after 72 hrs of HDM challenge. The format is functional, organism-based. More on the design: dose 40 mg/kg. Particulars: Lung. The method in brief: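 BALB/c mice given house dust mite intratracheally via a catheter passed through the vocal cords. Test article 40 mg/kg orally once daily; dexamethasone 1 mg/kg ip once daily as reference. Total and differential BAL cells (eosinophils, macrophages, lymphocytes, neutrophils) counted 72 h after HDM challenge. Mean ± SEM, Mann–Whitney U test.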

A short description of series [2]: Cmax in dog at 10 mg/kg, po. The format is ADME, organism-based, Canis lupus familiaris. More on the design: dose 10 mg/kg, route oral. Particulars: in vivo. The essentials: (§1)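 Single intravenous dose of 2 mg/kg and single oral dose of 10 mg/kg, given separately, in rat, dog and monkey. Clearance and half-life taken from the iv arm; Cmax from the oral arm.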
The next series concerns the target T2, Cytochrome P450 2B6 (Homo sapiens, UniProt P20813).
T2 sequence (P20813 whole entry): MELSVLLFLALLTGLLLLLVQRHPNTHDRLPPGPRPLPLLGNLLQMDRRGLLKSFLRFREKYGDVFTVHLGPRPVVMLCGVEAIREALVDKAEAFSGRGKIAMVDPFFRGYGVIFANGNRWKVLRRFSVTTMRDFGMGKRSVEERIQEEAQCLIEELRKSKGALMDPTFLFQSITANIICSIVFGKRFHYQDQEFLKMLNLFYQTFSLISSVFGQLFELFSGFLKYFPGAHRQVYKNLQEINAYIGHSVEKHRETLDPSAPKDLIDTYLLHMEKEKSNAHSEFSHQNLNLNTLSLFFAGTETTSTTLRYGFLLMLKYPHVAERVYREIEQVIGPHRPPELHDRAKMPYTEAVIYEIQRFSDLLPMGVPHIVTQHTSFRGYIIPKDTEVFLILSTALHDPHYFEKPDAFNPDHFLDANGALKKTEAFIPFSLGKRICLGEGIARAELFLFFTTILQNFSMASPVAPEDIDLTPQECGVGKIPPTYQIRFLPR
Description: Inhibition of CYP2B6 (unknown origin). The format is ADME.

Series [3] is described as follows: Clearance in rat at 2 mg/kg, iv. The format is ADME, organism-based. More on the design: dose 2 mg/kg, route intravenous. The note with it: in vivo. The essentials: as §1
The next series has as its system Ovis aries. Description: Inhibition of Ascaris-induced airway bronchoconstriction in sheep assessed as inhibition of early phase allergic airway bronchoconstriction at 1 mg/kg, iv qd for 7 days. The format is functional, organism-based. More on the design: dose 1 mg/kg. The method in brief: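 Sheep given 1 mg/kg iv once daily for 7 days before Ascaris suum allergen challenge. Early and late responses read as airway resistance above baseline, compared with each animal's historical untreated values. After the AHR measurement, three bronchi per sheep were lavaged for cell counts.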

`Cc1c(-c2cn(C(C)C)c(=O)c3ccccc23)c2cc(F)ccc2n1CC(=O)O` showed a bioavailability with Rattus norvegicus of 35%. Moreover, the IC50 in series [1] was 6 nM; on Cytochrome P450 2B6, > 100000 nM. Also, the inhibition entry with Cavia porcellus, with Mus musculus and in the series on Ovis aries was “Active” throughout. Moreover, the highest level in series [2] (Cmax) was 2010 ng/mL. Further, the clearance in series [3] turned out to be 18 mL/min/kg.
